Measurements reported in ChEMBL document CHEMBL1127349, “6,7,8,9-Tetrahydro-N,N-di-n-propyl-3H-benzindol-8-amines. Derivatives as potent and orally active serotonin 5-HT1A receptor agonists” (J Med Chem, 1994).
Activity calls are given as the source filed them. No cut-off for these calls is given here.

Legend:
[1] = tested on: Rattus norvegicus; experiment: The concentration yielding a half maximal decrease of the 5-HTP was determined in rat brain striatum; inactive at 11 umol/kg; assay type: functional, organism-based
Summary of the method: (§1)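 Reserpine-pretreated (5 mg/kg sc, 18 h) male Sprague-Dawley rats, 200–300 g; compounds in saline given sc. DOPA and 5-HTP in limbic system, striatum and hemispheres measured by HPLC with electrochemical detection. Dose–response curves of 4–6 doses (n = 4) per area, fitted to variable-slope sigmoid on log data to give ED50.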

[2] = organism: Rattus norvegicus; experiment: The concentration yielding a half maximal decrease of the DOPA was determined in rat limbic system. pED50 values in parenthesis; assay type: functional
[3] = tested on: Rattus norvegicus; experiment: The concentration yielding a half maximal decrease of the 5-HTP was determined in rat brain hemispheres; inactive at 11 umol/kg; assay type: functional, organism-based; summary of the method: as §1
[4] = organism: Rattus norvegicus; experiment: The concentration yielding a half maximal decrease of the DOPA was determined in rat brain striatum. pED50 values in parenthesis; assay type: functional
[5] = tested on: Rattus norvegicus; experiment: The concentration yielding a half maximal decrease of the 5-HTP was determined in rat limbic system; inactive at 11 umol/kg; assay type: functional, organism-based; summary of the method: as §1
[6] = tested on: Rattus norvegicus; experiment: The concentration yielding a half maximal decrease of the DOPA was determined in rat brain hemispheres; inactive at 11 umol/kg; assay type: functional, organism-based; summary of the method: as §1
[7] = tested on: Rattus norvegicus; experiment: Motor activity was measured by motility testing on injecting the compound subcutaneously into rats at the dose of 0.02 umol/kg (1a) and 3.5 umol/kg (1b)
[8] = organism: Rattus norvegicus; experiment: The concentration yielding a half maximal decrease of the 5-HTP was determined in rat brain hemispheres; assay type: functional; summary of the method: as §1
[9] = target: D(2) dopamine receptor (Rattus norvegicus, UniProt P61169); experiment: Displacement of the radioligand [3H]spiperone from D2 receptor
Chain of D(2) dopamine receptor (P61169 whole entry): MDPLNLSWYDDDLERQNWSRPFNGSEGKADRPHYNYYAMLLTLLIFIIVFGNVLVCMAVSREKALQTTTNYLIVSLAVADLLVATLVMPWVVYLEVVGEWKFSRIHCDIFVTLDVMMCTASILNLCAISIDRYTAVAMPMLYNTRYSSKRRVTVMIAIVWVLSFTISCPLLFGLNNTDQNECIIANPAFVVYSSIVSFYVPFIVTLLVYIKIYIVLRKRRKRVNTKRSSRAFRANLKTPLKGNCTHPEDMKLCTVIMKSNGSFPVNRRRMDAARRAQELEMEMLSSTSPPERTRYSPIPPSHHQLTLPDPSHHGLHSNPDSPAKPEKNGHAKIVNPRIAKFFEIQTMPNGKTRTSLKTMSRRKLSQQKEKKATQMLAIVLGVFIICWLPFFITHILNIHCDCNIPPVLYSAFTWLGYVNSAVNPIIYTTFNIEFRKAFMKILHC
Summary of the method: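 Rat striatal membranes in 50 mM potassium phosphate buffer, incubated with 0.5 nM [3H]spiperone (3 mg tissue) 10 min at 37 °C. Nonspecific binding defined with 10 μM 6,7-ADTN. IC50 converted to Ki by Cheng–Prusoff; 3–7 experiments, each concentration in triplicate.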

[10] = organism: Rattus norvegicus; experiment: Log concentration to inhibit 5-HTP accumulation was determined in rat limbic system; assay type: functional; summary of the method: as §1
[11] = organism: Rattus norvegicus; experiment: Log concentration to inhibit 5-HTP accumulation was determined in rat brain hemispheres; assay type: functional; summary of the method: as §1
[12] = organism: Rattus norvegicus; experiment: Log concentration to inhibit 5-HTP accumulation was determined in rat brain striatum; assay type: functional; summary of the method: as §1
[13] = Time taken to reach maximum concentration after administration of 10 umol/kg dose perorally; assay type: ADME, organism-based; conditions: in vivo, po
Summary of the method: (§2)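 Male Sprague-Dawley rats, starved 18 h for the oral arm, dosed iv or po. Blood sampled at intervals up to 12 h. Compound measured by GC/mass spectrometry against an internal standard, with a standard curve over 2–1000 pmol/mL in blank blood. tmax read from concentration–time curves, n = 4–6.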

[14] = organism: Rattus norvegicus; experiment: The concentration yielding a half maximal decrease of the 5-HTP was determined in rat brain striatum; assay type: functional; summary of the method: as §1
[15] = Maximum concentration in plasma after administration of 10 umol/kg dose perorally; assay type: ADME, organism-based; design: dose 10 umol/kg, route oral; conditions: po
Summary of the method: (§3)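 Male Sprague-Dawley rats starved 18 h, dosed orally. Blood samples over up to 12 h, drug quantified by GC/MS against internal standard (2–1000 pmol/mL standard curve). Cmax read from concentration–time curve; SEM, n = 4–6.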

[16] = Area under the curve after intravenous administration at a dose of 2 umol/kg; assay type: ADME; conditions: in vivo
[17] = Time taken to reach maximum concentration after administration of 2 umol/kg dose intravenously; assay type: ADME, organism-based; conditions: in vivo, iv
[18] = tested on: Rattus norvegicus; experiment: The concentration yielding a half maximal decrease of the DOPA was determined in rat limbic system; inactive at 3.1 umol/kg; assay type: functional, organism-based
[19] = tested on: Rattus norvegicus; experiment: Ratio of the 5HTP-accumulation decrease in limbic regions of oral to that of sc administration; assay type: functional, Limbic system
Summary of the method: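 Ratio of ED50 for decrease of limbic 5-HTP accumulation after oral versus sc dosing in reserpine-pretreated rats; 5-HTP measured by HPLC with electrochemical detection.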

[20] = Bioavailability in rats after 5 mg/kg (i.v.) and 40 mg/kg (p.o.) administration; assay type: ADME, organism-based; conditions: rat, in vivo, po
Summary of the method: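 Male Sprague-Dawley rats; oral group starved 18 h, compared with iv dosing. Blood sampled up to 12 h, levels by GC/MS. Absolute oral availability F (po/iv) from ratio of AUCs of blood concentration–time curves, po n = 5, iv n = 3.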

[21] = organism: Rattus norvegicus; experiment: The concentration yielding a half maximal decrease of the 5-HTP was determined in rat limbic system; assay type: functional; summary of the method: as §1
[22] = Maximum concentration in plasma after administration of 2 umol/kg dose intravenously; assay type: ADME, organism-based; design: dose 2 umol/kg, route intravenous; conditions: iv
[23] = tested on: Rattus norvegicus; experiment: The concentration yielding a half maximal decrease of the DOPA was determined in rat brain hemispheres; inactive at 3.1 umol/kg; assay type: functional, organism-based; summary of the method: as §1
[24] = tested on: Rattus norvegicus; experiment: The concentration yielding a half maximal decrease of the DOPA was determined in rat brain striatum; inactive at 3.1 umol/kg; assay type: functional, organism-based
[25] = Half life in plasma after administration of 2 umol/kg dose perorally; assay type: ADME, organism-based; conditions: po
[26] = organism: Rattus norvegicus; experiment: Log concentration to inhibit DOPA accumulation was determined in rat limbic system; assay type: functional; summary of the method: as §1
[27] = Time taken to reach maximum concentration after administration of 5 umol/kg dose intravenously; assay type: ADME, organism-based; conditions: in vivo, iv; summary of the method: as §2
[28] = Half life in plasma after administration of 5 umol/kg dose intravenously; assay type: ADME, organism-based; conditions: iv
Summary of the method: (§4)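 Male Sprague-Dawley rats, iv dosing. Blood sampled at intervals up to 12 h, plasma drug levels by GC/MS with internal standard and a 2–1000 pmol/mL standard curve in blank blood. AUC from total area of concentration–time curve; iv n = 3 (table values SEM, n = 4–6).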

[29] = organism: Rattus norvegicus; experiment: The concentration yielding a half maximal decrease of the DOPA was determined in rat brain hemispheres; assay type: functional
[30] = organism: Rattus norvegicus; experiment: The concentration yielding a half maximal decrease of the 5-HTP was determined in rat brain hemispheres.; assay type: functional
[31] = Bioavailability in rats after 2 mg/kg (i.v.) and 10 mg/kg (p.o.) administration; assay type: ADME, organism-based; conditions: rat, in vivo, po
[32] = organism: Rattus norvegicus; experiment: The concentration yielding a half maximal decrease of the 5-HTP was determined in rat limbic system.; assay type: functional
[33] = organism: Rattus norvegicus; experiment: Log concentration to inhibit DOPA accumulation was determined in rat brain hemispheres; assay type: functional; summary of the method: as §1
[34] = Maximum concentration in plasma after administration of 5 umol/kg dose intravenously; assay type: ADME, organism-based; design: dose 5 umol/kg, route intravenous; conditions: iv; summary of the method: as §4
[35] = Time taken to reach maximum concentration after administration of 40 umol/kg dose perorally; assay type: ADME, organism-based; conditions: in vivo, po; summary of the method: as §2
[36] = organism: Rattus norvegicus; experiment: Log concentration to inhibit DOPA accumulation was determined in rat brain striatum; assay type: functional; summary of the method: as §1
[37] = organism: Rattus norvegicus; experiment: The concentration yielding a half maximal decrease of the DOPA was determined in rat brain striatum.; assay type: functional
[38] = Area under the curve after intravenous administration at a dose of 5 umol/kg; assay type: ADME; conditions: in vivo; summary of the method: as §4
[39] = organism: Rattus norvegicus; experiment: The concentration yielding a half maximal decrease of the DOPA was determined in rat limbic system.; assay type: functional
[40] = tested on: Rattus norvegicus; experiment: Motor activity was measured by motility testing on injecting the compound subcutaneously into rats at the dose of 12.5 umol/kg; assay type: functional
Summary of the method: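 Rats given reserpine 5 mg/kg sc 18 h beforehand, then test compound sc in neck (n = 4). Placed singly in photocell motility meters straight after dosing; counts recorded for 30 min, gross behaviour observed throughout. Value as counts/30 min with SEM.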

[41] = organism: Rattus norvegicus; experiment: The concentration yielding a half maximal decrease of the 5-HTP was determined in rat brain striatum.; assay type: functional
[42] = Maximum concentration in plasma after administration of 40 umol/kg dose perorally; assay type: ADME, organism-based; design: dose 40 umol/kg, route oral; conditions: po; summary of the method: as §3
[43] = target: T1, 5-hydroxytryptamine receptor 1A (Rattus norvegicus, UniProt P19327); experiment: Displacement of the radioligand [3H]8-OH-DPAT from 5-hydroxytryptamine 1A receptor
T1 sequence (P19327 whole entry): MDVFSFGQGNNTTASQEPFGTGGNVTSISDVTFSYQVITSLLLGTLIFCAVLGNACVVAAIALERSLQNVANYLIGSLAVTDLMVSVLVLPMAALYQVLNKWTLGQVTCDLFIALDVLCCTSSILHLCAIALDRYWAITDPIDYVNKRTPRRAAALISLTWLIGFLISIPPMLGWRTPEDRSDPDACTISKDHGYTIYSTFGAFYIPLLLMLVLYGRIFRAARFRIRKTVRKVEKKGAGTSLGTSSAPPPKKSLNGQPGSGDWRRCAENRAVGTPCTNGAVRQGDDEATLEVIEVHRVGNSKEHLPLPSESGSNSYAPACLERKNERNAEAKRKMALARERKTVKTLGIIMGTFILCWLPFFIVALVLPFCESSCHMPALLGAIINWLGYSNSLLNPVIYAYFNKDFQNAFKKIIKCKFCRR
Summary of the method: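 Rat whole brain minus brain stem and cerebellum, washed membranes in 50 mM Tris pH 8.0 with 120 mM NaCl, 4 mM CaCl2, 4 mM MgCl2, 10 μM pargyline. Nonspecific with 10 μM 5-HT. IC50 by semilog linear regression, Ki via Cheng–Prusoff; 3–7 experiments, triplicates.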

CCCN(CCC)C1CCc2ccc(O)cc2C1 (stereo not drawn)
ED50 [1]: inactive
ED50 [2]: 0.027 µmol/kg
ED50 [3]: inactive
ED50 [4]: 0.03 µmol/kg
ED50 [5]: inactive
ED50 [6]: inactive
Counts/30 min [7]: 170

CCCN(CCC)[C@@H]1CCc2ccc3[nH]cc(C=O)c3c2C1
ED50 [8]: 0.45 µmol/kg
Ki [9]: 382 nM
pED50 [10]: 7.14
pED50 [11]: 6.34
pED50 [12]: 6.91
Tmax [13]: 2.5 h
ED50 [14]: 0.12 µmol/kg
Cmax [15]: 108 nM
AUC [16]: 431 pM/kg
Tmax [17]: 2 min
ED50 [18]: inactive
ED50 [19]: 15%
bioavailability [20]: 46%
ED50 [21]: 0.072 µmol/kg
Cmax [22]: 712 nM
ED50 [23]: inactive
ED50 [24]: inactive
half-life [25]: 1.5 h
Counts/30 min [7]: 162

CCCN(CCC)C1CCc2ccc3[nH]cc(C#N)c3c2C1 (stereo not drawn)
pED50 [26]: 5.98
Tmax [27]: 2 min
Ki [9]: 439 nM
half-life [28]: 1.5 h
ED50 [29]: 5.2 µmol/kg
ED50 [30]: 0.45 µmol/kg
bioavailability [31]: 54%
pED50 [10]: 6.77
pED50 [11]: 6.35
ED50 [32]: 0.17 µmol/kg
pED50 [33]: 5.29
Cmax [34]: 1730 nM
pED50 [12]: 6.65
Tmax [35]: 2.25 h
pED50 [36]: 5.49
ED50 [37]: 3.2 µmol/kg
AUC [38]: 1115 pM/kg
ED50 [39]: 1.05 µmol/kg
Activity [40]: 317 Counts 30min-1
ED50 [41]: 0.22 µmol/kg
Cmax [42]: 1500 nM
Ki [43]: 1.8 nM
